Assay results from ChEMBL document CHEMBL1255466, “Nucleotide selectivity of antibiotic kinases” (Antimicrob Agents Chemother, 2010).

Tests used:
[1] = Inhibition of APH(3')-3a by PK/LDH-coupled assay
Procedure, shortened: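 N-terminally His6-tagged kinase, purified on Ni-NTA. Antibiotic at saturating level, preincubated 5 min at 37°C. Started with ATP or GTP held at Km. AMPPNP or GMPPNP added as 2-fold dilutions. NADH oxidation read at 340 nm over 5 min. IC50 fitted, then converted to Ki.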

[2] = Activity at macrolide 2'-phosphotransferase 1 by PK/LDH-coupled assay
Procedure, shortened: (§1)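 Macrolide substrate was varied in the PK/LDH-coupled system (HEPES pH 7.5, KCl, MgCl2, NADH, PEP), with fixed 0.2 mM GTP as donor. Antibiotic was preincubated with enzyme 5 min at 37°C, the reaction was started with nucleotide, and NADH oxidation was read at 340 nm for 5 min. Initial rates were fitted to Michaelis-Menten, or to a substrate-inhibition equation where it applied.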

[3] = Ratio of Kcat to Km for macrolide 2'-phosphotransferase 1 by PK/LDH-coupled assay; procedure, shortened: as §1
[4] = Activity at macrolide 2'-phosphotransferase 1 by PK/LDH-coupled assay in presence of GTP
Procedure, shortened: (§2)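 His6-tagged kinase purified by Ni-NTA. […] Nucleotide (ATP or GTP) was varied to start; A340 followed 5 min. Linear initial rates were fitted by nonlinear least squares.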

[5] = Ratio of Kcat to Km for macrolide 2'-phosphotransferase 1 by PK/LDH-coupled assay in presence of ATP; procedure, shortened: as §2
[6] = Ratio of Kcat to Km for macrolide 2'-phosphotransferase 1 by PK/LDH-coupled assay in presence of GTP; procedure, shortened: as §2
[7] = Activity at macrolide 2'-phosphotransferase 1 by PK/LDH-coupled assay in presence of ATP; procedure, shortened: as §2
[8] = Inhibition of macrolide 2'-phosphotransferase 1 by PK/LDH-coupled assay
[9] = Ratio of Kcat to Km for APH(3')-3a by PK/LDH-coupled assay in presence of ATP; procedure, shortened: as §2
[10] = Activity at APH(3')-3a by PK/LDH-coupled assay in presence of ATP; procedure, shortened: as §2

Compound	Km [2]	kcat [2]	kcat/Km [3]	further results
Nc1nc2c(ncn2[C@@H]2O[C@H](COP(=O)(O)OP(=O)(O)NP(=O)(O)O)[C@@H](O)[C@H]2O)c(=O)[nH]1 [PHOSPHOAMINOPHOSPHONIC ACID GUANYLATE ESTER]	–	–	–	Ki [1]: Not Active
CC[C@H]1OC(=O)[C@H](C)[C@@H](O[C@H]2C[C@@](C)(OC)[C@@H](O)[C@H](C)O2)[C@H](C)[C@@H](O[C@@H]2O[C@H](C)C[C@H](N(C)C)[C@H]2O)[C@](C)(O)C[C@@H](C)CN(C)[C@H](C)[C@@H](O)[C@]1(C)O	27.7 µM	0.292 s⁻¹	1.05 ×10⁴ /s/M	–
CC[C@H]1OC(=O)[C@H](C)[C@@H](O[C@H]2C[C@@](C)(OC)[C@@H](O)[C@H](C)O2)[C@H](C)[C@@H](O[C@@H]2O[C@H](C)C[C@H](N(C)C)[C@H]2O)[C@](C)(O)C[C@@H](C)C(=O)[C@H](C)[C@@H](O)[C@]1(C)O	37.2 µM	0.279 s⁻¹	7.52 ×10³ /s/M	Km [4]: 59.2 µM; kcat [4]: 0.634 s⁻¹; kcat/Km [5]: 1.16 ×10¹ /s/M; kcat/Km [6]: 1.07 ×10⁴ /s/M; Km [7]: 1890 µM; kcat [7]: 0.022 s⁻¹
CC[C@H]1OC(=O)[C@H](C)C(=O)[C@H](C)[C@@H](O[C@@H]2O[C@H](C)C[C@H](N(C)C)[C@H]2O)[C@](C)(OC)C[C@@H](C)C(=O)[C@H](C)[C@H]2N(CCCCn3cnc(-c4cccnc4)c3)C(=O)O[C@]12C	7.4 µM	0.152 s⁻¹	2.07 ×10⁴ /s/M	Ki [8]: 622 µM
Nc1ncnc2c1ncn2[C@@H]1O[C@H](COP(=O)(O)OP(=O)(O)NP(=O)(O)O)[C@@H](O)[C@H]1O	–	–	–	Ki [8]: Not Active; Ki ([1]; read-out: Ki): 14.2 µM
NC[C@@H]1O[C@H](O[C@H]2[C@@H](O)[C@H](O[C@@H]3[C@@H](O)[C@H](N)C[C@H](N)[C@H]3O[C@H]3O[C@H](CN)[C@@H](O)[C@H](O)[C@H]3N)O[C@@H]2CO)[C@H](N)[C@@H](O)[C@@H]1O	–	–	–	kcat/Km [9]: 1.5 ×10⁵ /s/M; Km [10]: 10.6 µM; kcat [10]: 1.59 s⁻¹
CC[C@H]1OC(=O)C[C@@H](O)[C@H](C)[C@@H](O[C@@H]2O[C@H](C)[C@@H](O[C@H]3C[C@@](C)(O)[C@@H](O)[C@H](C)O3)[C@H](N(C)C)[C@H]2O)[C@@H](CC=O)C[C@@H](C)C(=O)/C=C/C(C)=C/[C@@H]1CO[C@@H]1O[C@H](C)[C@@H](O)[C@@H](OC)[C@H]1OC	131 µM	0.174 s⁻¹	1.33 ×10³ /s/M	–

Further lines, with some results ahead:

Km [2]	kcat [2]	kcat/Km [3]	Compound	further results
45.9 µM	0.311 s⁻¹	6.77 ×10³ /s/M	CC[C@H]1OC(=O)[C@H](C)[C@@H](O[C@H]2C[C@@](C)(OC)[C@@H](O)[C@H](C)O2)[C@H](C)[C@@H](O[C@@H]2O[C@H](C)C[C@H](N(C)C)[C@H]2O)[C@](C)(OC)C[C@@H](C)C(=O)[C@H](C)[C@@H](O)[C@]1(C)O	–
478 µM	0.2 s⁻¹	4.19 ×10² /s/M	SPIRAMYCIN	–
